Laboratory results taken from ChEMBL document CHEMBL3286203, “Reactive oxygen species (ROS) inducible DNA cross-linking agents and their effect on cancer cells and normal lymphocytes” (J Med Chem, 2014).
Active and inactive are the calls of the source. The rule behind the calls is not given here.

Legend:
[1] = tested on: EKVX; experiment: Cytotoxicity against human EKVX cells assessed as growth inhibition at 10 uM after 48 hrs by SRB assay; format: functional, cell-based
In short: (§1)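 NCI DTP 60-cell-line screen run at the NCI. Cells were grown in RPMI 1640 with 5% FBS and 2 mM L-glutamine. They were seeded at 5000–40 000 cells/well depending on doubling time and grown in two plates per line. Each was exposed to a single 10 μM dose for 48 h at 37 °C, 5% CO2, 95% air, 100% humidity. Read-out was percent growth.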

[2] = Induction of [32P]-labeled 49-mer oligonucleotide duplex DNA 12 with GNC sequence at terminus (unknown origin) interstrand cross-linking at 1 mM after 16 hrs by PAGE in presence of H2O2
In short: (§2)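 32P-labelled 12a (1.0 μM) annealed with 1.5 equiv of 12b in 10 mM potassium phosphate pH 7 / 100 mM NaCl (65 °C for 3 min, then slow cooling). Duplex incubated with compound (final 1 μM–5 mM), with or without H2O2, in NaCl and potassium phosphate pH 8 at room temperature for 16 h. Quenched in formamide; 20% denaturing PAGE.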

[3] = tested on: HCT-116; experiment: Cytotoxicity against human HCT116 cells assessed as growth inhibition at 10 uM after 48 hrs by SRB assay; format: functional, cell-based; in short: as §1
[4] = tested on: MOLT-4; experiment: Cytotoxicity against human MOLT4 cells assessed as growth inhibition at 10 uM after 48 hrs by SRB assay; format: functional, cell-based
In short: (§3)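 Single-dose screen run by the NCI Developmental Therapeutics Program (NCI-60). Cells were grown in RPMI 1640 with 5% fetal bovine serum and 2 mM L-glutamine. They were plated at 5000–40 000 cells/well, depending on doubling time. Each line was run in two plates and exposed to 10 μM drug for 48 h at 37 °C, 5% CO2, 100% humidity. Read-out was growth percent.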

[5] = tested on: HL-60(TB); experiment: Cytotoxicity against human HL-60(TB) cells assessed as growth inhibition at 10 uM after 48 hrs by SRB assay; format: functional, cell-based; in short: as §1
[6] = tested on: SNB-75; experiment: Cytotoxicity against human SNB75 cells assessed as growth inhibition at 10 uM after 48 hrs by SRB assay; format: functional, cell-based
In short: (§4)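 NCI-60 DTP human tumour line screen. Cells grown in RPMI 1640 with 5% fetal bovine serum and 2 mM L-glutamine, plated at 5000–40 000 cells/well according to doubling time. Single dose of 10 μM for 48 h at 37 °C, 5% CO2, 95% air, 100% humidity, two plates per line. Read-out is growth percent.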

[7] = tested on: RPMI-8226; experiment: Cytotoxicity against human RPMI8226 cells assessed as growth inhibition at 10 uM after 48 hrs by SRB assay; format: functional, cell-based; in short: as §3
[8] = tested on: RXF 393; experiment: Cytotoxicity against human RXF393 cells assessed as growth inhibition at 10 uM after 48 hrs by SRB assay; format: functional, cell-based; in short: as §3
[9] = tested on: TK-10; experiment: Cytotoxicity against human TK10 cells assessed as growth inhibition at 10 uM after 48 hrs by SRB assay; format: functional, cell-based; in short: as §4
[10] = tested on: T47D; experiment: Cytotoxicity against human T47D cells assessed as growth inhibition at 10 uM after 48 hrs by SRB assay; format: functional, cell-based; in short: as §4
[11] = tested on: NCI-H460; experiment: Cytotoxicity against human NCI-H460 cells assessed as growth inhibition at 10 uM after 48 hrs by SRB assay; format: functional, cell-based; in short: as §3
[12] = tested on: UO-31; experiment: Cytotoxicity against human UO31 cells assessed as growth inhibition at 10 uM after 48 hrs by SRB assay; format: functional, cell-based; in short: as §4
[13] = tested on: MDA-MB-435; experiment: Cytotoxicity against human MDA-MB-435 cells assessed as growth inhibition at 10 uM after 48 hrs by SRB assay; format: functional, cell-based; in short: as §3
[14] = tested on: NCI/ADR-RES; experiment: Cytotoxicity against human NCI-ADR-RES cells assessed as growth inhibition at 10 uM after 48 hrs by SRB assay; format: functional, cell-based; in short: as §3
[15] = tested on: SK-MEL-5; experiment: Cytotoxicity against human SK-MEL-5 cells assessed as growth inhibition at 10 uM after 48 hrs by SRB assay; format: functional, cell-based; in short: as §3
[16] = tested on: COLO 205; experiment: Cytotoxicity against human COLO205 cells assessed as growth inhibition at 10 uM after 48 hrs by SRB assay; format: functional, cell-based; in short: as §1
[17] = tested on: SK-MEL-28; experiment: Cytotoxicity against human SK-MEL-28 cells assessed as growth inhibition at 10 uM after 48 hrs by SRB assay; format: functional, cell-based; in short: as §3
[18] = tested on: Malme-3M; experiment: Cytotoxicity against human MALME-3M cells assessed as growth inhibition at 10 uM after 48 hrs by SRB assay; format: functional, cell-based; in short: as §1
[19] = tested on: U-251; experiment: Cytotoxicity against human U251 cells assessed as growth inhibition at 10 uM after 48 hrs by SRB assay; format: functional, cell-based; in short: as §4
[20] = tested on: SK-OV-3; experiment: Cytotoxicity against human SKOV3 cells assessed as growth inhibition at 10 uM after 48 hrs by SRB assay; format: functional, cell-based; in short: as §3
[21] = tested on: MDA-MB-231; experiment: Cytotoxicity against human MDA-MB-231 cells assessed as growth inhibition at 10 uM after 48 hrs by SRB assay; format: functional, cell-based; in short: as §3
[22] = Induction of [32P]-labeled 49-mer oligonucleotide duplex DNA 12 with GNC sequence at terminus (unknown origin) interstrand cross-linking at 1 mM after 16 hrs by PAGE; in short: as §2
[23] = tested on: NCI-H226; experiment: Cytotoxicity against human NCI-H226 cells assessed as growth inhibition at 10 uM after 48 hrs by SRB assay; format: functional, cell-based; in short: as §3
[24] = tested on: SF-295; experiment: Cytotoxicity against human SF295 cells assessed as growth inhibition at 10 uM after 48 hrs by SRB assay; format: functional, cell-based; in short: as §3
[25] = tested on: HOP-62; experiment: Cytotoxicity against human HOP62 cells assessed as growth inhibition at 10 uM after 48 hrs by SRB assay; format: functional, cell-based; in short: as §1
[26] = tested on: SF-539; experiment: Cytotoxicity against human SF539 cells assessed as growth inhibition at 10 uM after 48 hrs by SRB assay; format: functional, cell-based; in short: as §3
[27] = tested on: SW-620; experiment: Cytotoxicity against human SW620 cells assessed as growth inhibition at 10 uM after 48 hrs by SRB assay; format: functional, cell-based; in short: as §4
[28] = tested on: IGROV-1; experiment: Cytotoxicity against human IGROV1 cells assessed as growth inhibition at 10 uM after 48 hrs by SRB assay; format: functional, cell-based; in short: as §1
[29] = tested on: OVCAR-3; experiment: Cytotoxicity against human OVCAR3 cells assessed as growth inhibition at 10 uM after 48 hrs by SRB assay; format: functional, cell-based; in short: as §3
[30] = tested on: A498; experiment: Cytotoxicity against human A498 cells assessed as growth inhibition at 10 uM after 48 hrs by SRB assay; format: functional, cell-based; in short: as §1
[31] = tested on: CAKI-1; experiment: Cytotoxicity against human Caki1 cells assessed as growth inhibition at 10 uM after 48 hrs by SRB assay; format: functional, cell-based; in short: as §1
[32] = tested on: SR; experiment: Cytotoxicity against human SR cells assessed as growth inhibition at 10 uM after 48 hrs by SRB assay; format: functional, cell-based; in short: as §4
[33] = tested on: NCI-H322M; experiment: Cytotoxicity against human NCI-H322M cells assessed as growth inhibition at 10 uM after 48 hrs by SRB assay; format: functional, cell-based; in short: as §3
[34] = tested on: KM12; experiment: Cytotoxicity against human KM12 cells assessed as growth inhibition at 10 uM after 48 hrs by SRB assay; format: functional, cell-based; in short: as §1
[35] = tested on: OVCAR-4; experiment: Cytotoxicity against human OVCAR4 cells assessed as growth inhibition at 10 uM after 48 hrs by SRB assay; format: functional, cell-based; in short: as §3
[36] = tested on: MCF7; experiment: Cytotoxicity against human MCF7 cells assessed as growth inhibition at 10 uM after 48 hrs by SRB assay; format: functional, cell-based; in short: as §3

Row | Compound | growth inhibition (GI) [1] | Activity [2] | growth inhibition (GI) [3] | growth inhibition (GI) [4] | growth inhibition (GI) [5] | growth inhibition (GI) [6] | growth inhibition (GI) [7] | growth inhibition (GI) [8] | growth inhibition (GI) [9] | growth inhibition (GI) [10] | growth inhibition (GI) [11] | growth inhibition (GI) [12] | growth inhibition (GI) [13] | growth inhibition (GI) [14] | growth inhibition (GI) [15] | growth inhibition (GI) [16] | growth inhibition (GI) [17] | growth inhibition (GI) [18] | growth inhibition (GI) [19] | growth inhibition (GI) [20] | further results
1 | CC1(C)OB(c2ccc(N(CCCl)CCCl)cc2)OC1(C)C | Active | 37% | Active | Active | Active | Active | Active | Active | Active | Active | Active | Active | Active | Active | Active | Active | Active | Active | Active | Active | growth inhibition (GI) [21]: Active; Activity [22]: inactive; growth inhibition (GI) [23]: Active; growth inhibition (GI) [24]: Active; growth inhibition (GI) [25]: Active; growth inhibition (GI) [26]: Active; growth inhibition (GI) [27]: Active; growth inhibition (GI) [28]: Active; growth inhibition (GI) [29]: Active; growth inhibition (GI) [30]: Active; growth inhibition (GI) [31]: Active; growth inhibition (GI) [32]: Active; growth inhibition (GI) [33]: Active; growth inhibition (GI) [34]: Active; growth inhibition (GI) [35]: Active; growth inhibition (GI) [36]: Active
2 | CC1(C)OB(c2ccc(N(CCBr)CCOS(C)(=O)=O)cc2)OC1(C)C | Active | 37% | Active | Active | Active | Active | Active | Active | Active | Active | Active | Active | Active | Active | Active | Active | Active | Active | Active | Active | growth inhibition (GI) [21]: Active; Activity [22]: inactive; growth inhibition (GI) [23]: Active; growth inhibition (GI) [24]: Active; growth inhibition (GI) [25]: Active; growth inhibition (GI) [26]: Active; growth inhibition (GI) [27]: Active; growth inhibition (GI) [28]: Active; growth inhibition (GI) [29]: Active; growth inhibition (GI) [30]: Active; growth inhibition (GI) [31]: Active; growth inhibition (GI) [32]: Active; growth inhibition (GI) [33]: Active; growth inhibition (GI) [34]: Active; growth inhibition (GI) [35]: Active; growth inhibition (GI) [36]: Active
3 | CC1(C)OB(c2ccc(COC(=O)N(CCCl)CCCl)cc2)OC1(C)C | inactive | inactive | inactive | inactive | inactive | inactive | inactive | inactive | inactive | inactive | inactive | inactive | inactive | inactive | inactive | inactive | inactive | inactive | inactive | inactive | growth inhibition (GI) [21]: inactive; Activity [22]: inactive; growth inhibition (GI) [23]: inactive; growth inhibition (GI) [24]: inactive; growth inhibition (GI) [25]: inactive; growth inhibition (GI) [26]: inactive; growth inhibition (GI) [27]: inactive; growth inhibition (GI) [28]: inactive; growth inhibition (GI) [29]: inactive; growth inhibition (GI) [30]: inactive; growth inhibition (GI) [31]: inactive; growth inhibition (GI) [32]: inactive; growth inhibition (GI) [33]: inactive; growth inhibition (GI) [34]: inactive; growth inhibition (GI) [35]: inactive; growth inhibition (GI) [36]: inactive
